Biofilm kill mix – mixtures killing C. albicans biofilm; AID 1242; 0.02% of 120,000 active; inhibition, % at 7.6 µM; C. albicans biofilm persisters + clotrimazole, fluorescence viability; primary screen in compound mixtures of four per well;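 further: compounds exposed to preformed 24 h biofilms for 48 h; 0% = untreated biofilm control and 100% = clotrimazole plus chlorhexidine kill blank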
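Test system: C. albicans CAF4-2 wild-type biofilms; buffer or medium: RPMI/MOPS medium, pH 7.0; schedule: 24 h biofilm formation, then 48 h compound exposure, 37 °C; detection: Alamar Blue fluorescence; measure: percent inhibition of biofilm viability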
ROMK primary – modulators of human ROMK potassium channel; P48048; Tet-inducible ROMK, thallium flux fluorescence; actives lie on both sides; B-score at 10 µM; 2% of 130,000 active; AID 1918;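 active means signal ratio slope over the read window, or its plate-corrected B-score, at least 3 SD from the plate mean, either direction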;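 further: B-score of the F/F0 ratio slope over 7 to 12 s after thallium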
Target sequence (P48048 whole entry, looked up): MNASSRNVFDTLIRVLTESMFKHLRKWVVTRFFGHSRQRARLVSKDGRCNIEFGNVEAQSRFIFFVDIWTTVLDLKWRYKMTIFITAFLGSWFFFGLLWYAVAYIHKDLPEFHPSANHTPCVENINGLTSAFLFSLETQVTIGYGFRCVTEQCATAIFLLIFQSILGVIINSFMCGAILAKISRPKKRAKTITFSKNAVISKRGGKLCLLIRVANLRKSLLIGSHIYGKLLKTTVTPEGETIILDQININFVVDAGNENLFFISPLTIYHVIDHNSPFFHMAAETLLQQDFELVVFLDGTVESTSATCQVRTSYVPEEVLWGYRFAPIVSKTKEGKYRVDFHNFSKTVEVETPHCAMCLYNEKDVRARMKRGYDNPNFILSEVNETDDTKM
ROMK hit retest – confirmation of human ROMK potassium channel modulators; shares compounds with ROMK primary; ROMK thallium flux, fluorescence ratio; active compounds read low; normalized thallium flux (F/F0 slope) at 10 µM; 54% of 3,000 active; AID 1917;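 active means Flux at 10 µM at least 3 SD below or above vehicle control mean in one or both replicates; inconclusive means no clear call, values can overlap the other calls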
* = called active by the depositor; u = inconclusive; x = not tested or not shown. Shown is part of a subset that was picked to be rich in hits.

SMILES | Biofilm kill mix | ROMK primary | ROMK hit retest
COc1ccccc1CCNC1CCC(C(C)(C)C)CC1 (configuration not stated) | x | -5.83* | 0.0589*
CCNCCNc1ccc([N+](=O)[O-])c2cccnc12 | 16.5 | x | x
CN1CSC(=S)N(C)C1 | x | 0.19 | x
CN(C)c1ccc(/C=C/C=C2/C(=O)NC(=O)N(c3ccccc3)C2=O)cc1 | 22.4 | x | x
CCN(CC)c1ccc(CNCCc2ccccc2F)cc1 | 19.2 | -0.0444 | x
CN1c2ccc([N+](=O)[O-])cc2CC2(C(=O)NC(=O)N(c3ccc(Br)cc3)C2=O)C1c1ccccc1 (configuration not stated) | 8.4 | x | 0.0724
O=C1N(c2cccc(Cl)c2)C(c2cccnc2)N2CCCN12 (configuration not stated) | 18.6 | -0.0684 | x
Cc1ccc(N2C(=O)NC(=O)/C(=C\C=C\c3ccco3)C2=O)cc1C | 8.0 | -8.65* | 0.0392*
Fc1ccccc1CCNCc1cccc2ccccc12 | 19.1 | -3.61* | 0.0567*
CN1C(=O)/C(=C/C=C/c2ccco2)C(=O)NC1=S | 10.7 | -0.802 | x
COc1cccc(-n2c(O)c(C=NCCN3CCOCC3)c(=O)[nH]c2=O)c1 | x | 0.206 | x
Clc1ccccc1CNC1CN2CCC1CC2 (configuration not stated) | 11.6 | x | x
COc1ccccc1Cn1c(SCC#N)nc2cc(C(=O)N3CCC4(CC3)OCCO4)ccc2c1=O | 5.1 | 0.608 | x
N#Cc1ccccc1Cn1cc(C(=O)c2ccccc2F)c2ccccc21 | -2.2 | 0.791 | x
O=C1N(c2ccccc2)C(c2cccnc2)N2CCCN12 (configuration not stated) | 14.5 | 2.46* | 0.0872
CC(C)Cc1nc(N2CCNCC2)c(C#N)c2c1CCC2 | 1.6 | x | x
CN1CCN(c2c(F)cc([N+](=O)[O-])c(N)c2Br)CC1 | 1.6 | 0.055 | x
CCCCC1C(=O)NC(=S)NC1=O | 20.3 | -0.574 | x
c1ccc2c(c1)Sc1ccccc1N2CC1CN2CCC1CC2 (configuration not stated) | 11.5 | x | 0.0399*
CCc1nc(N2CCNCC2)c(C#N)c2c1CSC(C)(C)C2 | x | -3.72* | 0.0747
CCOC(=O)C(=CNc1ccc(C(O)(C(=O)OCC)C(F)(F)F)cc1C)C(=O)OCC (configuration not stated) | 10.4 | x | x
Cc1cccc(N2C(=O)NC(=O)/C(=C\C=C\c3ccco3)C2=O)c1 | 14.2 | -14.3* | 0.0459*
Cc1ccc(-n2cc(CNC(C)Cc3cnccn3)c(-c3cccc(C)c3)n2)cc1 (configuration not stated) | 12.5 | -3.57* | 0.0605*
COc1cc(C(=S)N2CCOCC2)cc(OC)c1OC(=O)Cc1ccccc1 | 5.5 | -0.389 | x
CCOC(=O)COc1ccc2c(c1)c(C(C)=O)c(C)n2Cc1ccccc1 | 10.8 | -1.24 | x
SMILES | Biofilm kill mix | ROMK primary | ROMK hit retest
COC(=O)c1ccc(NC(=O)CSc2nc3ccc(N4C(=O)C5C6C=CC(C6)C5C4=O)cc3s2)cc1 (configuration not stated) | 3.6 | x | x
O=C1NC(=O)N(Cc2ccco2)C(=O)/C1=C/C=C/c1ccco1 | 7.8 | x | x
CNC(=O)Nc1ccc(C(=O)N/N=C\C23CC[C@@H](O)CC2(O)CC[C@@H]2[C@@H]3CCC3(C)C(C4=CC(=O)OC4)CCC23O)cc1 (some centres not stated) | 10.5 | x | u
Cc1c(CCN)ccc2c1[nH]c1ccccc12 | 24.5 | -3.23* | 0.0656*
COc1ccccc1CCNC1CCCC(C)C1 (configuration not stated) | 9.0 | -1.76 | x
C/C(=C\c1ccc(N(C)C)cc1)[N+](=O)[O-] | x | -3.68* | 0.0512*
O=C(NC(=C(Cl)Cl)P(=O)(c1ccccc1)c1ccccc1)c1ccccc1 | 8.3 | -0.484 | x
Cc1nonc1OCCNCCNc1ccc([N+](=O)[O-])c2cccnc12 | 12.9 | -5.29* | 0.0532*
COc1ccccc1-n1c(-c2cccs2)nc2ccccc2c1=O | -5.9 | x | x
Cn1c(O)c(C=Nc2ccccc2-c2ccccc2)c(=O)n(C)c1=O | 30.5 | 0.175 | x
CCCCCCC(=O)N/N=C/c1c(O)n(CCCC)c(=S)[nH]c1=O | 16.9 | x | x
Cc1cccc(NP(C)(=O)c2nc3c(s2)CCCC3)c1 (configuration not stated) | 12.2 | 1.44 | x
Cn1c(O)c(/C=C/C=Nc2ccccc2)c(=O)n(C)c1=O | 13.3 | x | 0.0513*
Cc1ccc(CNCCc2ccccc2F)cc1 | 7.3 | 0.159 | x
O=C(c1ccc2c(c1)ncn2C1CCCCC1)N1CCC2(CC1)OCCO2 | x | 2.41* | 0.0883
COc1cccc(C(=O)N2CCC3(CC2)OCCO3)c1 | 13.5 | 0.334 | x
Cc1cccc(C)c1OP(N)(=O)OCC(F)(F)F (configuration not stated) | 4.8 | -0.0812 | x
CN(C)c1ccc(/C=C/[N+](=O)[O-])cc1 | -1.3 | -4.11* | 0.037*
CCCCC(=O)N/N=C/c1c(O)n(CC)c(=S)[nH]c1=O | 11.0 | 1.88* | 0.0767
CCOc1cc(C2C(C#N)=C(N)Oc3c2c(=O)oc2ccccc32)ccc1OC(=O)c1cccs1 (configuration not stated) | 5.4 | x | x
CCOC(=O)C1=C(N)OC2=C(C(=O)CCC2)C12C(=O)N(C)c1ccccc12 (configuration not stated) | 16.6 | 0.0217 | x
O=C1NC(=O)N(c2ccccc2)C(=O)/C1=C/C=C/c1ccco1 | -3.3 | -9.61* | 0.0461*
CC1(C)C[C@H]2C=C(C=O)[C@]3(C=O)C[C@]3(C)[C@H]2C1 | 7.7 | -9.94* | 0.05*
CC(C)C(=O)NC(Oc1ccccc1Cl)C(Cl)(Cl)Cl (configuration not stated) | 23.4 | -0.887 | x
CN1CCN(c2nc(N)c(Br)c(Cl)n2)CC1 | 11.9 | x | x
SMILES | Biofilm kill mix | ROMK primary | ROMK hit retest
CN1C(=O)C(=Cc2coc3ccccc3c2=O)C(=O)N(C)C1=O | 13.8 | x | x
Nc1c([N+](=O)[O-])cc(F)c(N2CCNCC2)c1Br | 7.7 | -3.57* | 0.0553*
CC(=O)N1CN2CN(C1)CN(C(C)=O)C2 | 2.6 | 0.0383 | x
O=C1NC(=O)C(=Cc2coc3ccc(O)cc3c2=O)C(=O)N1 | 19.9 | x | 0.0428*
Clc1ccc(OCC#CCN2CCCCCC2)cc1 | 17.0 | 0.563 | x
Cc1cccc(-n2c(=S)[nH]c3ccccc3c2=O)n1 | 18.2 | 2.5* | 0.0749
CC12CN3CCN(CC(C3)C1O)C2 (configuration not stated) | x | x | 0.0767
Cc1[nH]c2c(C(F)(F)F)cccc2c1CCN | x | -0.885 | x
Cc1cccc(-n2c(C)nc3ccccc3c2=O)n1 | 11.9 | 0.255 | x
CN(C)c1ccc(C(=O)c2ccc(N(C)C)cc2)cc1 | x | 1.94 | x
CC(C)(C)n1c(O)c(C=Nc2ccc3c(c2)CCC3)c(=O)[nH]c1=O | x | -0.859 | x
CC(C)CC12CN3CCN(CC(C3)C1O)C2 (configuration not stated) | x | 0.369 | x
CN1CCC2(O)OCCCC2C1 (configuration not stated) | 20.4 | x | x
Cc1ccc(N2C(=O)NC(=O)/C(=C\C=C\c3ccco3)C2=O)cc1 | 19.9 | x | x
O=c1[nH]c(O)c(N=Nc2ccc(SC(F)F)cc2)c(=O)[nH]1 | 12.2 | x | x
CC12CN3CCN(C1)CC(C)(C3)C2=NN | 10.2 | x | x
C1CC2NCCC3NCCC(N1)N32 (configuration not stated) | 19.4 | x | x
O=C1NC(=O)C2(Cc3ccccc3N3CCOCC32)C(=O)N1c1ccccc1 (configuration not stated) | x | 0.815 | x
Cn1c(O)c(/C=C2/C=CC=N2)c(=O)[nH]c1=O | 16.7 | x | x
CN1CCN(c2ccc(N)cc2Cl)CC1 | -1.9 | -0.536 | x

Source: PubChem (several laboratories)
